According to article PMC2745083 (Neuropharmacology, 2009):

How the values were obtained:
LogD determination = type: physicochemical; conditions: octanol/phosphate buffer, pH 7.4
Procedure, shortened: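 Formulated [11C]-labeled test compound was partitioned between octanol and phosphate buffer (pH 7.4), vortexed 2 min and centrifuged 2 min. Both layers were sampled. The octanol layer was serially transferred to fresh octanol/buffer and the procedure repeated, giving six sample sets. Radioactivity was measured in a well counter. logD = log(decay-corrected octanol activity × 10 / decay-corrected buffer activity).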

[1] = Brain homogenate analysis for parent compound after i.p. injection; type: in vivo, Sprague Dawley rats; conditions: rat, ~65 min post injection
Procedure, shortened: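 Male Sprague Dawley rats (7–8 weeks) under isoflurane/oxygen got the [11C]-labeled test compound i.p. via a butterfly catheter with a saline rinse (3.0 ± 0.4 mCi), followed by 60 min dynamic PET. Animals were decapitated and brains homogenized in water. The homogenate was precipitated with cold acetonitrile, vortexed and centrifuged (2000 rcf, 2 min). The supernatant was spiked with standard, γ-counted and run on HPLC; the co-eluting fraction was counted as a decay-corrected ratio to initial homogenate radioactivity.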

[2] = Plasma protein binding assay; type: in vitro ADME; conditions: baboon
Procedure, shortened: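 Formulated [11C]-labeled test compound was incubated 10 min at room temperature in baboon plasma pooled from at least 4 animals. Total activity was sampled, then plasma was ultrafiltered through a Centrifree device (10 min centrifugation) and the filtrate counted. %unbound = Aunbound × 100 / total activity.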

[3] = not given; remark: listed apart in the source
[4] = [acetyl-11C]-SA from published data; ref Hooker et al., 2008; cited from earlier work
[5] = [acetyl-11C]-SA from published data; ref Hooker et al., 2008; cited from earlier work; remark: listed apart in the source
[6] = system: permeability glycoprotein (P-gp); conditions: ref Teksin et al., 2009; cited from earlier work
[7] = in vivo, 10 mg/kg; cited from earlier work
[8] = baboon, i.v., acetyl-labeled SA, previous study; ref Hooker, 2008; cited from earlier work
[9] = female, baboon (Papio anubis), in vivo, iv

CCOCO[C@H]1C[C@@H](C(=O)OC)[C@]2(C)CC[C@H]3C(=O)O[C@H](c4ccoc4)C[C@]3(C)[C@H]2C1=O [EOM-SB]
logD (LogD determination): 2.46 ± 0.01 | plasma radioactivity that was parent compound [9]: ~50% | proportion of parent compound remaining in brain homogenate [1]: 14% | proportion of parent remaining in brain homogenate, fold higher than [11C]-SA [1]: ~3 fold | fraction unbound at 10 min [2]: 0.234

COC(=O)[C@@H]1C[C@H](OC(C)=O)C(=O)[C@H]2[C@@]1(C)CC[C@H]1C(=O)O[C@H](c3ccoc3)C[C@]21C [SA, Salvinorin A]
maximum average concentration in the brain ([3]; baboon, bolus intravenous administration, whole brain ROI): 0.015 % ID/cm^3 | brain radioactivity at 60 min after injection (cleared to) ([3]; baboon, i.v., labeled at the methyl ester): 0.001% | LogD (pH 7.4) [4]: 2.34 ± 0.09 (n = 4) | Plasma Protein Binding (% unbound) [5]: 16.1 % (n = 2) | efflux by permeability glycoprotein (P-gp) [6]: efflux | antinociception after 30 minutes [7]: no detectable antinociception | time to be metabolized to ~50% in plasma (baboon plasma after i.v. injection): under 5 min | residual radioactivity in brain at 60 min after injection [8]: 0.004 % ID/cm^3

COC(=O)[C@@H]1C[C@H](O)C(=O)[C@H]2[C@@]1(C)CC[C@H]1C(=O)O[C@H](c3ccoc3)C[C@]21C [SB, Salvinorin B]
lower average maximum brain concentration relative to [11C]-SA [3, 9]: approximately 20% | time of peak brain concentration [3, 9]: 70 s | time to clear to half of maximum brain concentration [3, 9]: 6.0 min | logD (LogD determination): 1.5 | fraction unbound at 10 min [2]: 0.473
